Compound activity as filed in PubChem.
An excerpt weighted towards active compounds, which were near 0.44% of everything screened.
PDI inh: inhibitors of human PDI, primary screen, biochemical, turbidity, single point, plate reader. Protein disulfide-isomerase (Homo sapiens), P07237. PDI insulin aggregation turbidity, A650, 90 min. inhibition, % at 10 µM. 350,000 tested, 0.052% active. AID 588391, 2011;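 active means mean inhibition across replicates of 30% or more, whatever share of single replicates reach that level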
PglD inh: C. jejuni PglD acetyltransferase inhibitors, primary screen, biochemical, DTNB colorimetric, single point | UDP-N-acetylbacillosamine N-acetyltransferase PglD (Campylobacter jejuni) | inhibition, % at 12.5 µM | AID 602405, 2012 | 360,000 tested, 0.098% active | purified PglD enzyme, DTNB colorimetric CoA detection; in the data active means inhibition above about 16%, passing the limit was not always enough
S100A4 MyoIIA: inhibitors of S100A4-myosin IIA peptide binding, primary screen, biochemical, fluorescence polarization, TAMRA-MyoIIA peptide; inhibition, % at 10.7 µM; 360,000 tested, 0.14% active; AID 652163, 2013;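 active means mean inhibition of at least 70% across replicates, with every replicate also reaching that level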
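Material: S100A4 monomer protein | Medium: HEPES pH 7.2 with CaCl2, KCl, NaCl, DTT, Triton | Reagent: Labelled myosin peptide probe, 5 nM | Doses: One dose per compound | Times: 5 min incubation before reading | Benchmarks: Neutral control DMSO, positive control TFP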
FN deposition inh: inhibitors of fibronectin matrix deposition, primary screen, AH1F cells, Alexa488-fibronectin fluorescence, plate reader; AH1F fibroblasts, overnight; inhibition, % at 12.6 µM; 350,000 tested, 0.086% active; AID 743247, 2014;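 active means mean inhibition across replicates of 30% or more, regardless of how many single replicates reach that level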;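 further: positive control wells lacked labelled fibronectin entirely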
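Material: AH1F fibroblasts assembling fluorescent fibronectin matrix; amount: 10000 AH1F cells/well; medium: DMEM, 2% serum; reagent: Alexa488-fibronectin, 24 nM final in well; dosing: single compound dose, delivered by pin transfer; incubation: 1 h adhesion, overnight exposure; detection: fluorescence after three HBSS washes, excitation 485 nm, emission 525 nm; measure: fibronectin deposition inhibition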
ERp5 block: inhibitors of ERp5-driven insulin aggregation, primary screen, biochemical, turbidity, absorbance 650 nm, single point; Protein disulfide-isomerase A6 (Homo sapiens), Q15084; inhibition, % at 9.99 µM; 350,000 tested, 0.05% active; AID 651711, 2012; 90 min;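 active means mean replicate inhibition above about 25%, with every replicate also reaching it, limit read from the data, passing the limit was not always enough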
RAD54 inh: inhibitors of human RAD54 branch migration, primary screen, biochemical, fluorescence, single point; DNA repair and recombination protein RAD54-like (Homo sapiens), Q92698; RAD54 Holliday junction branch migration, FAM/BHQ fluorescence; inhibition, % at 10.4 µM; 360,000 tested, 0.14% active; AID 602329, 2012;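 active means mean normalized replicate activity at least 40 and at least half of replicates scoring 40 or more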;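 further: 0% = median of neutral control wells and 100% = median of positive control wells; inhibitors cause a drop in the FAM fluorescence signal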
Target sequence (Q92698 whole entry, looked up): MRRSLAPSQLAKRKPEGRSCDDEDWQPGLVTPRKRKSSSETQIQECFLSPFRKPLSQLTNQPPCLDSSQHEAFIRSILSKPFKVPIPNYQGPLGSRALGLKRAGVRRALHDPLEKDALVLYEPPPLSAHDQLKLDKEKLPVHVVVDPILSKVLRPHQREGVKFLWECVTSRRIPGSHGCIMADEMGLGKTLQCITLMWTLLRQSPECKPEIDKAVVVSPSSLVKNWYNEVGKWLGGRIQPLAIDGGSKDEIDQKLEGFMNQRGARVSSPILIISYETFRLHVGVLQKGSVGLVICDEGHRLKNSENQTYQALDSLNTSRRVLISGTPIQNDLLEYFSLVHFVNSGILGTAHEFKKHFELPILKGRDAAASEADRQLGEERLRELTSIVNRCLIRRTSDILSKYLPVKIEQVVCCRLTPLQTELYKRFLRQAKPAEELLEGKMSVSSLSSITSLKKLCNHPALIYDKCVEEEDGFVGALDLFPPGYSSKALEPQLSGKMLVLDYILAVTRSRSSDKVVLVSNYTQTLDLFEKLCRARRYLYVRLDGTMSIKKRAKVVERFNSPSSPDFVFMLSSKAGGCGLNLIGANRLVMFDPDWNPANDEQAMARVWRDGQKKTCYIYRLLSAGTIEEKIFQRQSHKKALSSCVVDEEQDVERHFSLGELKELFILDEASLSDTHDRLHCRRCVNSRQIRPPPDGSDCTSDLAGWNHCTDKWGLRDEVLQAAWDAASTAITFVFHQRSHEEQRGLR
The depositor's hits bear a star; / = no result shown; + = active, no number.

SMILES	PDI inh	PglD inh	S100A4 MyoIIA	FN deposition inh	ERp5 block	RAD54 inh
C[C@@H]1CN([C@H](C)CO)C(=O)c2cc(C#CC3CC3)cnc2O[C@@H]1CN(C)S(C)(=O)=O	/	3.1	117.5*	-0.2	0.3	5.9
COCC(=O)N(C)C[C@@H]1Oc2cc(C#CC(C)(C)O)ccc2S(=O)(=O)N([C@@H](C)CO)C[C@H]1C	/	1.3	-11.4	/	14.8	-8.3
CCO[C@@H]1OC(C(=O)Nc2ccccc2)=C[C@H](c2cn(C(C)=O)c3ccccc23)[C@H]1CCCO	/	4.1	5.1	/	-5.3	-10.4
C[C@@H]1CN([C@H](C)CO)C(=O)c2cc(NC(=O)Cn3cnnn3)ccc2O[C@H]1CN(C)C(=O)Nc1ccc2c(c1)OCO2	/	3.8	-5.7	11.4	-1.3	2.7
C[C@@H]1CN(C)C(=O)Cc2cc(N(C)C)ccc2O[C@H]1CN(C)S(C)(=O)=O	/	/	/	-26.2	/	/
CC(=O)N1[C@@H]2CN(CC3CC3)C[C@H]1C2c1ccc(Br)cc1 (stereo partly specified)	/	/	/	-14.2	/	/
CN1CCCC1CCNc1ccc2oc3ccccc3c(=O)c2c1 (stereo unspecified)	/	/	0.3	-16.8	-1.0	/
C[C@@H](O)C1NC(=O)[C@H](CCCCN)NC(=O)c2cc([N+](=O)[O-])cc(F)c2NCCCC[C@@H](C(N)=O)NC1=O (stereo partly specified)	4.9	-11.5	/	/	/	54.4*
CCCNC(=O)N1[C@H](CO)[C@H](c2ccc(C3=CCCCC3)cc2)[C@H]1CNC(C)C	/	/	-14.6	3.6	5.3	/
CC(C)C#Cc1ccc2c(c1)O[C@H](CN(C)C(=O)c1cccc(F)c1)[C@@H](C)CN([C@H](C)CO)S2(=O)=O	/	5.9	1.9	/	0.7	5.9
COCC(=O)N1CC2(C1)[C@@H](c1ccc(-c3ccccc3)cc1)[C@H](CO)N2C(C)=O	/	/	10.3	1.5	-2.1	/
CC1=CC(=O)[C@@H](OC(=O)Nc2ccc(C)cc2)[C@@H](c2ccccc2Br)N1C	1.1	-5.2	-3.4	13.8	-1.1	9.2
CC(=O)[C@@]1(O)Cc2c(O)c3c(c(O)c2[C@H](O[C@H]2C[C@H](N)[C@H](O)[C@H](C)O2)C1)C(=O)c1ccccc1C3=O	7.9	0.4	+	-66.7	-2.8	-492.4
Cc1ccc(S(=O)(=O)NCC[C@@H]2CC[C@@H](NC(=O)C3CCOCC3)[C@H](CO)O2)cc1	/	2.4	98.6*	-8.8	0.5	-11.7
COc1ccc(C[C@H]2CN3C(=NC[C@@H]3Cc3ccc(O)cc3)N2C[C@H](C)NC(=O)CCC2CCCCC2)cc1	17.5	-1.0	6.7	-3.3	-4.8	4.0
C[C@@H]1CN([C@@H](C)CO)S(=O)(=O)c2ccc(C#Cc3cccnc3)cc2O[C@H]1CN(C)C(=O)CN(C)C	/	6.1	-4.7	2.1	54.1*	1.2
O=c1c2ccccc2sn1-c1ccccc1	0.5	3.5	/	/	/	-3.3
O=C1C[C@H](c2ccc(O)cc2)Oc2cc(O[C@@H]3O[C@H](CO)[C@@H](O)[C@H](O)[C@H]3O)cc(O[C@@H]3O[C@H](CO)[C@@H](O)[C@H](O)[C@H]3O)c21	39.0*	6.0	1.3	-0.9	0.3	-4.9
COc1ccc(-c2cn(CC[C@H]3CC[C@H](NC(=O)CCN4CCCCC4)[C@H](CO)O3)nn2)cc1	/	-12.2	-1.0	1.3	-0.2	-1.1
C[C@H](CO)N1C[C@H](C)[C@@H](CN(C)Cc2cccc(F)c2)Oc2ncc(C#C[C@@H](C)O)cc2C1=O	/	1.4	141.1*	1.9	5.2	-0.9
C/C=C(\C)C(=O)NCCN1C2=NC[C@H](Cc3ccc(O)cc3)N2C[C@H]1Cc1ccc(O)cc1	44.7*	-2.1	3.0	-2.7	0.6	-6.6
CC(=O)N(C1=C(Cl)C(=O)c2ccccc2C1=O)C1CCCCC1	-3.7	7.3	-1.7	79.7*	2.3	-6.8
Cc1cc(C)n2ncc(C(=O)NCc3ccccc3)c2n1	-2.6	1.6	/	2.8	/	3.4
CC(=O)N1[C@H](CO)[C@@H](c2ccccc2)C12CN(C(=O)Nc1ccccc1F)C2	/	/	-11.2	/	0.4	/
C[C@@H]1CN([C@H](C)CO)C(=O)c2cc(NS(C)(=O)=O)ccc2O[C@@H](C)CCCCO[C@H]1CN(C)C(=O)Nc1ccc(F)cc1	/	3.7	-9.7	/	-6.1	-5.7
SMILES	PDI inh	PglD inh	S100A4 MyoIIA	FN deposition inh	ERp5 block	RAD54 inh
COc1cccc2sc3ccc(NCc4ccc5c(c4)OCO5)cc3c(=O)c12	16.4	-2.7	-1.4	-12.5	-5.3	18.2
C=CC(=O)N1C/C(=C/c2ccccc2)C(=O)/C(=C\c2ccccc2)C1	21.3	/	-0.8	39.8*	-2.7	/
N#CCCN(CCC#N)C(=O)C1c2ccccc2Oc2ccccc21	9.5	5.2	131.2*	0.6	3.3	-58.9
CCC[C@@H](CN1CCC[C@H]1CN1C(N)=NC[C@H]1CC(C)C)N1C[C@@H]([C@H](C)CC)N(CCCC2CCCC2)C1=N	-68.9	5.5	-4.2	4.6	26.9*	23.5
CC(C)NC(=O)N1CCCCN2[C@H](CO)[C@@H](c3ccc(C#Cc4ccccc4F)cc3)[C@H]2C1	/	-1.8	3.1	/	4.7	11.8
Cc1nc(NC2=NCN(CCCN3CCOCC3)CN2)nc2c(C)cccc12	-1.2	1.8	/	/	/	81.0*
COc1ccc2c3c(n(C)c2c1)[C@@H](CO)N(C(=O)C1CC1)CC31CN(C)C1	/	/	-24.8	/	9.1	/
CCOC(=O)C1=C(c2ccccc2)NC(=O)NC1c1ccc(O)c(OCC)c1 (stereo unspecified)	3.6	4.3	-1.5	-2.7	0.5	-10.4
O=C(Nc1ccc2c(c1)OCO2)N[C@@H]1CC[C@@H](CCNC(=O)C2CCCC2)O[C@H]1CO	/	7.4	89.8*	3.0	1.5	5.6
O=C1CCc2cc(S(=O)(=O)NCc3ccccc3Cl)cc3c2N1CC3	5.8	-10.7	-7.5	5.0	29.3*	1.5
CC(=O)Nc1cccc2c1O[C@@H](CN(C)C)[C@@H](C)CN(C)C2=O	/	/	/	2.7	/	/
Cc1ccc(NC(=O)c2cccc(S(C)(=O)=O)c2)cc1	6.5	/	-0.7	-1.0	25.5*	/
CCC(C)(C)NC(=O)C(OC(=O)c1ccco1)c1ccccc1OC (stereo unspecified)	-1.2	-2.9	/	30.9*	/	1.6
CC(C)Cc1cc(C(=O)NCCCN2CCOCC2)no1	-9.3	/	150.7*	0.2	7.0	-0.6
COc1ccc2c(c1)CC1c3c(cc4c(c3-2)OCO4)CC[N+]1(C)[O-] (stereo unspecified)	-2.9	4.1	4.6	2.7	0.1	61.5*
